Assay results taken from ChEMBL document CHEMBL1153367, “Synthesis and evaluation of lysine derived sulfamides as histone deacetylase inhibitors” (Bioorg Med Chem Lett, 2009).

Legend:
Histone deacetylase [1] = assay: Inhibition of HDAC in HEK293T cells by whole cell assay; format: cell-based, Homo sapiens; conditions: hek-293t
How it was run: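 Cultured 293T cells exposed to inhibitors for 16 h, then given the membrane-permeable substrate Boc-Ac-Lys-AMC for 90 min at 37 °C. Quenched with trypsin (1 mg/mL final) and TSA, then lysed in 1% NP-40. Fluorescence read at Ex 360/Em 470 nm; IC50 reported. Values are means of at least two experiments.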

[2] = target: T1, Protein deacetylase HDAC6 (Homo sapiens, UniProt Q9UBN7); assay: Inhibition of human recombinant His-tagged HDAC6 expressed in baculovirus
T1 sequence (Q9UBN7 whole entry): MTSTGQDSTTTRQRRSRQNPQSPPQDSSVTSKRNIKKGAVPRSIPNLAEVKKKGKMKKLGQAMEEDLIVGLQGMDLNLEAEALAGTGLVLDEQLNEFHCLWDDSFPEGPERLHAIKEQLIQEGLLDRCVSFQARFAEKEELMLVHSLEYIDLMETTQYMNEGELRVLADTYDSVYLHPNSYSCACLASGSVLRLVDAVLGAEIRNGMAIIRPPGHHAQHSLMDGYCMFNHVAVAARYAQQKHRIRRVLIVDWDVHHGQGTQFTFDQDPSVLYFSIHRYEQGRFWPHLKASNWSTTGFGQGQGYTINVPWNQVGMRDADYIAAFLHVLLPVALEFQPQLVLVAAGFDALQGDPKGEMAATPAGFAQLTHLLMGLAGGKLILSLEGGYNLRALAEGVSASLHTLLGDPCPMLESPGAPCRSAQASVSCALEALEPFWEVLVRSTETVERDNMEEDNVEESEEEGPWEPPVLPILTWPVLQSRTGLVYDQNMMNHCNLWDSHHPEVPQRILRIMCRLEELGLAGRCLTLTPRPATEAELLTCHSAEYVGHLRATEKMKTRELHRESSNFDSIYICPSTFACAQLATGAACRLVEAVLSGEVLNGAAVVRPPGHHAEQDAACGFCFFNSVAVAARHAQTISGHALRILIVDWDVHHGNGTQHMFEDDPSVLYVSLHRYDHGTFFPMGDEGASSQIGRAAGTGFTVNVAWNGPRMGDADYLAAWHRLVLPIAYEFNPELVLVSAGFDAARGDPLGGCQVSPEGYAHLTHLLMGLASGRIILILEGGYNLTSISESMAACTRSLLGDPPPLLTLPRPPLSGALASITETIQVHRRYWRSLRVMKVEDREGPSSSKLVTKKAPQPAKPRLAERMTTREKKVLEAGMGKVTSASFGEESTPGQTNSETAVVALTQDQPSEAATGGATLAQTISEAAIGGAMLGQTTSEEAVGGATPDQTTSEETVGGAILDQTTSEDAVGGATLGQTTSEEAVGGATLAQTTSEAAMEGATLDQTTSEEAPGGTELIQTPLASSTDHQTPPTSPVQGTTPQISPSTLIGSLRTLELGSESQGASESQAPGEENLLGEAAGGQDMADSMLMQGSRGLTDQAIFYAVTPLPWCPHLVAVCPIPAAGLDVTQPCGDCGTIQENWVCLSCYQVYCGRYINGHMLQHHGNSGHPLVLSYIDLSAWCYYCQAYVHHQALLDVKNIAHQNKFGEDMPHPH
How it was run: (§1)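 Enzyme preincubated with inhibitor 10 min at ambient temperature in 25 mM Hepes pH 8.0, 137 mM NaCl, 1 mM MgCl₂, 2.7 mM KCl. Coumarin-labeled acetyl-lysine substrate then added, incubated at 37 °C. Quenched with trypsin (1 mg/mL final) and TSA (1 μM final). Fluorescence read; IC50 from dose–response curves. Values are means of at least two experiments.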

Histone deacetylase 1 = Histone deacetylase 1 (Homo sapiens, UniProt Q13547); assay: Inhibition of human recombinant FLAG-tagged HDAC1 expressed in baculovirus; how it was run: as §1
[3] = Oral bioavailability in rat; format: ADME, organism-based; conditions: in vivo
[4] = Volume of distribution at steady state in rat; format: ADME, organism-based; conditions: in vivo, read-out: Vdss
[5] = Bioavailability in dog; format: ADME, organism-based, Canis lupus familiaris; conditions: in vivo
[6] = Clearance in iv dosed rat; format: ADME, organism-based; conditions: in vivo
[7] = Clearance in dog; format: ADME, organism-based, Canis lupus familiaris; conditions: in vivo
[8] = Half life in rat; format: ADME, organism-based; conditions: in vivo
Plasma [9] = assay: Metabolic stability in human plasma; format: ADME, cell-free
[10] = Half life in dog; format: ADME, organism-based, Canis lupus familiaris; conditions: in vivo
Plasma [11] = assay: Metabolic stability in rat plasma; format: ADME, cell-free
Histone deacetylase [12] = assay: Inhibition of HDAC in T24 cells assessed as alpha-tubulin acetylation; conditions: Homo sapiens
Histone deacetylase [13] = assay: Inhibition of HDAC in T24 cells assessed as histone H3 acetylation; conditions: Homo sapiens
[14] = Metabolic stability in rat plasma assessed as compound remaining after 1 hr; format: ADME, cell-free; conditions: read-out: Activity
How it was run: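 Compound kept in rat plasma at 37 °C for 1 h; percentage of intact compound remaining was measured.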

Homo sapiens = species on record: Homo sapiens; assay: Selectivity for ratio of IC50 for human recombinant HDAC1 to IC50 for human recombinant HDAC6
How it was run: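 HDAC1 and HDAC6 were each preincubated with compound for 10 min at ambient temperature in 25 mM Hepes pH 8.0, 137 mM NaCl, 1 mM MgCl2, 2.7 mM KCl. A coumarin-labeled acetyl-lysine substrate was then added at 37 °C. Reactions were quenched with trypsin (1 mg/mL final) plus TSA, and fluorescence was read. IC50s came from dose-response curves, as means of at least two experiments. The ratio is HDAC1 IC50 over HDAC6 IC50.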

Sequence of Histone deacetylase 1 (Q13547 whole entry): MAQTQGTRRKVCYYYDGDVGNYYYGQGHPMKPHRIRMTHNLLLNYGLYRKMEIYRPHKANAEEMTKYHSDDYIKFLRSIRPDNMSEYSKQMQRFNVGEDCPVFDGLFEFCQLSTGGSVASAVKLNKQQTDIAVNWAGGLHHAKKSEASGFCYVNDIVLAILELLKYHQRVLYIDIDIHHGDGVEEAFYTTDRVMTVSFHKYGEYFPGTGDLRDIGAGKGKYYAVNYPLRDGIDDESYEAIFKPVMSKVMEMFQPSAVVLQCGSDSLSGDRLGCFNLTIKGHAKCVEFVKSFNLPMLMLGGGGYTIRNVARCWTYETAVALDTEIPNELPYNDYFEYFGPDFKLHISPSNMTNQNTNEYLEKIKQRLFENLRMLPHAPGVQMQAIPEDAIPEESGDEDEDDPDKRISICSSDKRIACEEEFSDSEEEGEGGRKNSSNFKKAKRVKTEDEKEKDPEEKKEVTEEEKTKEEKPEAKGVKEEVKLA

SMILES	IC50 (Histone deacetylase [1])	IC50 [2]	IC50 (Histone deacetylase 1)	other results
NS(=O)(=O)NCCCC[C@H](NC(=O)OCc1ccccc1)c1nc(-c2ccccc2)cs1	12 µM	1.2 µM	4.9 µM	
NS(=O)(=O)NCCCC[C@H](NC(=O)OCc1ccccc1)C(=O)Nc1nc(-c2ccc(Cl)cc2)cs1	4.9 µM	0.25 µM	0.15 µM	
CC(C)(C)c1csc(NC(=O)[C@H](CCCCNS(N)(=O)=O)NC(=O)OCc2ccccc2)n1	9.1 µM	0.84 µM	3.6 µM	
COc1ccc(-c2nc([C@H](CCCCNS(N)(=O)=O)NC(=O)OCc3ccccc3)cs2)cc1		0.48 µM	0.5 µM	
NS(=O)(=O)NCCCC[C@H](NC(=O)NCc1ccc(F)cc1)C(=O)Nc1nc(-c2ccccc2)cs1	29 µM	0.37 µM	0.35 µM	
NS(=O)(=O)NCCCC[C@H](NC(=O)OCc1ccccc1)c1nc2cc(-c3cccs3)ccc2[nH]1	0.62 µM	0.48 µM	0.2 µM	bioavailability [3]: 0.5%; Vd [4]: 0.03 L/kg; bioavailability [5]: 6%; clearance [6]: 6.83 mL/min/kg; clearance [7]: 8.5 mL/min/kg; half-life [8]: 1.2 h; Stability (Plasma [9]): Stable; half-life [10]: 5.7 h; Stability (Plasma [11]): Stable
NS(=O)(=O)NCCCC[C@H](NC(=O)OCc1ccccc1)C(=O)Nc1nc2ccccc2s1	19 µM	0.19 µM	4.5 µM	
N[C@@H](CCCCNS(N)(=O)=O)C(=O)Nc1nc(-c2ccccc2)cs1	> 50 µM	1.1 µM	> 10 µM	
NS(=O)(=O)NCCCC[C@H](NC(=O)OCc1ccccc1)C(=O)Nc1nc(-c2ccccc2)c(-c2ccccc2)s1	7.2 µM	0.45 µM	0.85 µM	
NS(=O)(=O)NCCCC[C@H](NC(=O)OCc1ccccc1)c1nnc(-c2ccccc2)o1	9.9 µM	1.8 µM	3.2 µM	
CC(C)c1ccc(-c2csc(NC(=O)[C@H](CCCCNS(N)(=O)=O)NC(=O)OCc3ccccc3)n2)cc1	3.2 µM	1.4 µM	0.52 µM	
Cn1nc([C@H](CCCCNS(N)(=O)=O)NC(=O)OCc2ccccc2)nc1-c1ccccc1	> 50 µM	2 µM	4.3 µM	
NS(=O)(=O)NCCCC[C@H](NC(=O)OCc1ccccc1)c1nc(-c2ccc(F)cc2)no1	> 50 µM	1.7 µM	> 10 µM	
COc1ccc2[nH]c(C)c(CC(=O)N[C@@H](CCCCNS(N)(=O)=O)C(=O)Nc3nc(-c4ccccc4)cs3)c2c1	0.59 µM	1.2 µM	0.064 µM	
CCOC(=O)N[C@@H](CCCCNS(N)(=O)=O)C(=O)Nc1nc(-c2ccccc2)cs1	17 µM	0.2 µM	2.5 µM	
NS(=O)(=O)NCCCC[C@H](NC(=O)Cc1ccccc1)C(=O)Nc1nc(-c2ccccc2)cs1	6.1 µM	0.15 µM	0.7 µM	

SMILES	IC50 (Histone deacetylase [1])	IC50 [2]	IC50 (Histone deacetylase 1)	other results
CCOC(=O)c1csc(NC(=O)[C@H](CCCCNS(N)(=O)=O)NC(=O)OCc2ccccc2)n1	> 50 µM	0.58 µM	> 10 µM	
CN(C)CCOc1ccc(-c2nc([C@H](CCCCNS(N)(=O)=O)NC(=O)OCc3ccccc3)cs2)cc1	0.18 µM	0.89 µM	0.39 µM	bioavailability [3]: 0.5%; Vd [4]: 0.78 L/kg; clearance [6]: 38.3 mL/min/kg; half-life [8]: 1.6 h
NS(=O)(=O)NCCCC[C@H](NC(=O)OCc1cccc(Cl)c1)C(=O)Nc1nc(-c2ccccc2)cs1	3.6 µM	0.28 µM	0.35 µM	
NS(=O)(=O)NCCCC[C@H](NC(=O)OCc1ccccc1)C(=O)Nc1nc(-c2ccccc2)cs1	2.3 µM			bioavailability [3]: 4.9%; Vd [4]: 0.02 L/kg; clearance [6]: 41.7 mL/min/kg; EC50 (Histone deacetylase [12]): 0.6 µM; half-life [8]: 0.025 h; EC50 (Histone deacetylase [13]): 0.7 µM; remaining at 1 h [14]: 3%
NS(=O)(=O)NCCCC[C@H](NC(=O)OCc1ccccc1)c1csc(-c2ccccc2)n1	5.8 µM	0.4 µM	0.79 µM	Ratio IC50 (Homo sapiens): 2
NS(=O)(=O)NCCCC[C@H](NC(=O)Nc1ccccc1)C(=O)Nc1nc(-c2ccccc2)cs1	> 50 µM	0.56 µM	2.3 µM	
NS(=O)(=O)NCCCC[C@H](NC(=O)OCc1ccccc1)c1c[nH]c(-c2ccccc2)n1	2.2 µM	0.41 µM	0.29 µM	
NS(=O)(=O)NCCCC[C@H](NC(=O)OCc1ccc(Cl)cc1)C(=O)Nc1nc(-c2ccccc2)cs1	6.8 µM	0.53 µM	0.57 µM	
NS(=O)(=O)NCCCC[C@H](NS(=O)(=O)Cc1ccccc1)C(=O)Nc1nc(-c2ccccc2)cs1	38 µM	0.52 µM	1.4 µM	
NS(=O)(=O)NCCCC[C@H](NC(=O)OCc1ccccc1)C(=O)Nc1nccs1	> 50 µM	4.1 µM	> 10 µM	
NS(=O)(=O)NCCCC[C@H](NC(=O)OCc1ccccc1)c1nc2ccccc2[nH]1	9.5 µM	0.1 µM	2.9 µM	
COc1ccc(-c2csc(NC(=O)[C@H](CCCCNS(N)(=O)=O)NC(=O)OCc3ccccc3)n2)cc1	0.53 µM	0.2 µM	0.12 µM	
NS(=O)(=O)NCCCC[C@H](NC(=O)OCc1cccnc1)C(=O)Nc1nc(-c2ccccc2)cs1	18 µM	0.6 µM	1.5 µM	
COc1cccc(-c2csc(NC(=O)[C@H](CCCCNS(N)(=O)=O)NC(=O)OCc3ccccc3)n2)c1	3.2 µM	0.42 µM	0.46 µM	
NS(=O)(=O)NCCCC[C@H](NC(=O)OCc1ccccc1)c1n[nH]c(-c2ccccc2)n1	6.4 µM	0.32 µM	2.4 µM	
